ChEMBL document CHEMBL1157529, “Lantadenes and their esters as potential antitumor agents” (J Nat Prod, 2008)
Values after ≈ are worked out from the molar mass of the structure shown.

Legend:
HeLa = assay: Cytotoxicity against human HeLa cells after 48 hrs by MTT assay; assay type: functional, cell-based
Outline: (§1)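 HL-60, HeLa, colon 502713 and A-549 cells grown in RPMI with 10% FBS, streptomycin and penicillin at 37 °C, 5% CO2. Cells (2 × […]/0.1 mL well) exposed 48 h to serial compound dilutions. MTT added for the final 4 h at 37 °C. Formazan extracted in DMSO and read at 540 nm. Mean and standard deviation of triplicate assays.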

A549 = assay: Cytotoxicity against human A549 cells after 48 hrs by MTT assay; assay type: functional, cell-based; settings: A549, 48 h; outline: as §1
[1] = Inhibition of DMBA-induced/TPA-promoted carcinogenesis in Swiss albino mouse squamous cells assessed as survival rate administered orally 1 week before DMBA administration and continued for 20 weeks relative to DMPA/TPA treated control; assay type: functional
Outline: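 Female Swiss albino mice (LACCA, 6 weeks, 18-22 g), depilated back; DMBA 100 nmol/100 µL acetone topically for 2 weeks, then TPA 1.7 nmol/100 µL acetone twice weekly for 18 weeks. Compounds given orally as suspension in water/carboxymethyl cellulose from 1 week before DMBA for 20 weeks, n = 10/group. Number of surviving animals recorded at 20 weeks.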

[2] = Cytotoxicity against human colon 502713 cells after 48 hrs by MTT assay; assay type: functional, cell-based; settings: Homo sapiens, 502713, 48 h; outline: as §1
HL-60 = assay: Cytotoxicity against human HL60 cells after 48 hrs by MTT assay; assay type: functional, cell-based; settings: HL-60, 48 h; outline: as §1
[3] = Inhibition of DMBA-induced/TPA-promoted carcinogenesis in Swiss albino mouse squamous cells assessed as incidence of skin papillomas administered orally 1 week before DMBA administration and continued for 20 weeks relative to DMPA/TPA treated control; assay type: functional
Outline: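 Female Swiss albino mice (LACCA, 6 weeks, 18-22 g), backs depilated. DMBA 100 nmol in 100 µL acetone applied topically for 2 weeks, then TPA 1.7 nmol in 100 µL acetone twice weekly for 18 weeks. Compounds given orally in water/carboxymethyl cellulose, starting 1 week before DMBA, for 20 weeks. n = 10 per group. Papilloma incidence, body weight and survival recorded.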

Compound	IC50 (HeLa)	IC50 (A549)	survival rate [1]	IC50 [2]	IC50 (HL-60)	inhibition (INH) [3]
CCC(=O)O[C@@H]1CC(C)(C)C[C@H]2C3=CC[C@@H]4[C@@]5(C)CCC(=O)C(C)(C)[C@@H]5CC[C@@]4(C)[C@]3(C)CC[C@@]12C(=O)O	28.6 mg/L (≈ 54.3 µM)	29.6 mg/L (≈ 56.2 µM)	80%	25.4 mg/L (≈ 48.2 µM)	26.4 mg/L (≈ 50.1 µM)	19.6%
COC(=O)[C@@]12CC[C@]3(C)C(=CC[C@@H]4[C@@]5(C)CCC(=O)C(C)(C)[C@@H]5CC[C@]43C)[C@@H]1CC(C)(C)C[C@H]2O	> 100 mg/L	84.2 mg/L (≈ 174 µM)	–	72.4 mg/L (≈ 149 µM)	70.6 mg/L (≈ 146 µM)	–
CC1(C)C[C@@H](OC(=O)c2ccccc2)[C@]2(C(=O)O)CC[C@]3(C)C(=CC[C@@H]4[C@@]5(C)CCC(=O)C(C)(C)[C@@H]5CC[C@]43C)[C@@H]2C1	46.3 mg/L (≈ 80.5 µM)	> 100 mg/L	–	51.2 mg/L (≈ 89.1 µM)	50.8 mg/L (≈ 88.4 µM)	–
CCCC(=O)O[C@@H]1CC(C)(C)C[C@H]2C3=CC[C@@H]4[C@@]5(C)CCC(=O)C(C)(C)[C@@H]5CC[C@@]4(C)[C@]3(C)CC[C@@]12C(=O)O	22.8 mg/L (≈ 42.2 µM)	27.1 mg/L (≈ 50.1 µM)	–	25.2 mg/L (≈ 46.6 µM)	21.6 mg/L (≈ 39.9 µM)	17.2%
COC(=O)[C@@]12CC[C@]3(C)C(=CC[C@@H]4[C@@]5(C)CCC(=O)C(C)(C)[C@@H]5CC[C@]43C)[C@@H]1CC(C)(C)C[C@H]2OC(C)=O	36.2 mg/L (≈ 68.7 µM)	36.8 mg/L (≈ 69.9 µM)	–	34.6 mg/L (≈ 65.7 µM)	37.3 mg/L (≈ 70.8 µM)	–
C/C=C(/C)C(=O)O[C@@H]1CC(C)(C)C[C@H]2C3=CC[C@@H]4[C@@]5(C)CCC(=O)C(C)(C)[C@@H]5CC[C@@]4(C)[C@]3(C)CC[C@@]12C(=O)O [LANTADENE A]	23.3 mg/L (≈ 42.1 µM)	21.8 mg/L (≈ 39.4 µM)	–	21.3 mg/L (≈ 38.5 µM)	19.8 mg/L (≈ 35.8 µM)	18.1%
CCCC(=O)O[C@@H]1CC(C)(C)C[C@H]2C3=CC[C@@H]4[C@@]5(C)CCC(=O)C(C)(C)[C@@H]5CC[C@@]4(C)[C@]3(C)CC[C@@]12C(=O)OC	20.1 mg/L (≈ 36.2 µM)	22.4 mg/L (≈ 40.4 µM)	80%	21.1 mg/L (≈ 38 µM)	19.3 mg/L (≈ 34.8 µM)	12.4%
CCC(=O)O[C@@H]1CC(C)(C)C[C@H]2C3=CC[C@@H]4[C@@]5(C)CCC(=O)C(C)(C)[C@@H]5CC[C@@]4(C)[C@]3(C)CC[C@@]12C(=O)OC	26.4 mg/L (≈ 48.8 µM)	28.4 mg/L (≈ 52.5 µM)	80%	22.4 mg/L (≈ 41.4 µM)	24.2 mg/L (≈ 44.7 µM)	17.9%
CC(=O)O[C@H]1C(=O)[C@@]2(C)[C@H]([C@H](OC(=O)c3ccccc3)[C@]3(O)C[C@H](OC(=O)[C@H](O)[C@@H](NC(=O)c4ccccc4)c4ccccc4)C(C)=C1C3(C)C)[C@]1(OC(C)=O)CO[C@@H]1C[C@@H]2O [PACLITAXEL]	> 3 mg/L	< 2 mg/L	–	< 2 mg/L	< 2 mg/L	–
COC(=O)[C@@]12CC[C@]3(C)C(=CC[C@@H]4[C@@]5(C)CCC(=O)C(C)(C)[C@@H]5CC[C@]43C)[C@@H]1CC(C)(C)C[C@H]2OC(=O)C(C)C	41.1 mg/L (≈ 74.1 µM)	42.2 mg/L (≈ 76.1 µM)	–	38.1 mg/L (≈ 68.7 µM)	39.5 mg/L (≈ 71.2 µM)	–
CC(C)C(=O)O[C@@H]1CC(C)(C)C[C@H]2C3=CC[C@@H]4[C@@]5(C)CCC(=O)C(C)(C)[C@@H]5CC[C@@]4(C)[C@]3(C)CC[C@@]12C(=O)O	43.6 mg/L (≈ 80.6 µM)	44.2 mg/L (≈ 81.7 µM)	80%	37.6 mg/L (≈ 69.5 µM)	41.2 mg/L (≈ 76.2 µM)	–
COC(=O)[C@@]12CC[C@]3(C)C(=CC[C@@H]4[C@@]5(C)CCC(=O)C(C)(C)[C@@H]5CC[C@]43C)[C@@H]1CC(C)(C)C[C@H]2OC(=O)c1ccccc1	50.7 mg/L (≈ 86.1 µM)	> 100 mg/L	–	> 100 mg/L	48 mg/L (≈ 81.5 µM)	–
CC(=O)O[C@@H]1CC(C)(C)C[C@H]2C3=CC[C@@H]4[C@@]5(C)CCC(=O)C(C)(C)[C@@H]5CC[C@@]4(C)[C@]3(C)CC[C@@]12C(=O)O	37.3 mg/L (≈ 72.7 µM)	36.8 mg/L (≈ 71.8 µM)	–	34.4 mg/L (≈ 67.1 µM)	38.5 mg/L (≈ 75.1 µM)	–
CC1(C)C[C@@H](O)[C@]2(C(=O)O)CC[C@]3(C)C(=CC[C@@H]4[C@@]5(C)CCC(=O)C(C)(C)[C@@H]5CC[C@]43C)[C@@H]2C1	> 100 mg/L	> 100 mg/L	–	> 100 mg/L	< 100 mg/L	–
